Calls of active or inactive are those of the source. No cut-off for these calls is given here.
Key:
[1] = Solubility of the compound in 0.9% saline; type: physicochemical; conditions: buffer
[2] = system: Canis familiaris; assay: Toxicity in mongrel dog assessed as change in blood pressure at 17 umol/kg, iv for 10 mins; type: organism-based, Canis lupus familiaris; conditions: in vivo
[3] = system: Canis familiaris; assay: Diuretic activity in mongrel dog assessed as decrease in glomerular filtration rate during 2 hrs period at 17 umol/kg, iv for 10 mins; type: functional, organism-based; conditions: Canis lupus familiaris, Urine
Procedure, shortened: (§1)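 Single 17.0 μmol/kg iv dose in 10 mL 0.9% saline, given over 10 min; sodium salts formed with NaHCO3 where needed. GFR from plasma and urine inulin; Na by flame photometry. Changes per kg computed for each 10-min period after dosing minus the predrug period; mean Δ ± SEM, paired comparison, p < 0.05.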

[4] = Metabolic stability in dog urine assessed as ethacrynic acid release after 72 hrs at pH 7 +/- 0.5 by NMR/TLC analysis; type: ADME, tissue-based, Canis lupus familiaris; conditions: pH 7, 72 h
[5] = system: Canis familiaris; assay: Inhibition of ethacrynic acid-induced diuresis in mongrel dog assessed as decrease in glomerular filtration rate during 2 hrs period at 17 umol/kg, iv for 10 mins; type: organism-based, Canis lupus familiaris; conditions: in vivo
Procedure, shortened: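 Dogs received 17.0 μmol/kg iv over 10 min, and renal parameters were followed for 2 h. Sodium ethacrynate, 3.3 μmol/kg iv in 10 mL saline over 10 min, was then given. Inulin GFR/kg and Na excretion/kg were taken per 10-min period as change from the predrug value; mean Δ ± SEM; paired comparison, p < 0.05.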

[6] = Biotransformation in mongrel dog assessed as ethacrynic acid-cysteine in urine at 17 umol/kg, iv for 10 mins after 2 hrs; type: ADME, organism-based, Canis lupus familiaris; conditions: in vivo
Procedure, shortened: (§2)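 Dogs given 17.0 μmol/kg iv in 10 mL 0.9% saline, prepared 3–5 min before dosing and infused over 10 min. Urine collected for 2 h after dosing and freeze-dried in 1-h portions; control urine from nine 10-min predrug periods handled the same way. Residues taken up in H2O and run on cellulose TLC in n-BuOH–C6H6–MeOH–H2O (20:10:12.5:10); spots located by UV and ninhydrin.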

[7] = Biotransformation in mongrel dog assessed as ethacrynic acid-glutathione in urine at 17 umol/kg, iv for 10 mins after 2 hrs; type: ADME, organism-based, Canis lupus familiaris; conditions: in vivo; procedure, shortened: as §2
[8] = system: Canis familiaris; assay: Toxicity in mongrel dog assessed as increase in systolic pressure at 17 umol/kg, iv for 10 mins; type: organism-based, Canis lupus familiaris; conditions: in vivo
[9] = system: Canis familiaris; assay: Toxicity in mongrel dog assessed as increase in diastolic pressure at 17 umol/kg, iv for 10 mins; type: organism-based, Canis lupus familiaris; conditions: in vivo
[10] = system: Canis familiaris; assay: Diuretic activity in mongrel dog assessed as decrease in rate of sodium excretion during 2 hrs period at 17 umol/kg, iv for 10 mins; type: functional, organism-based; conditions: Canis lupus familiaris, Urine; procedure, shortened: as §1

solubility [1]	Stability [4]	Drug metabolism [6]	Drug metabolism [7]	SMILES	Activity [2]	Activity [3]	Activity [5]	Activity [8]	Activity [9]	Activity [10]
soluble	Stable	–	–	CCC(CN(C)C)C(=O)c1ccc(OCC(=O)O)cc1.Cl (stereo not given)	Non-toxic	inactive	Non-toxic	–	–	–
–	–	–	–	C=C(CC)C(=O)c1ccc(OCC(=O)[O-])c(Cl)c1Cl.[Na+] [ETHACRYNATE SODIUM]	Non-toxic	Active	–	–	–	–
soluble	Unstable	metabolite_detected	metabolite_detected	CCC(CN(C)C)C(=O)c1ccc(OCC(=O)O)c(Cl)c1Cl.Cl (stereo not given)	Non-toxic	Active	–	–	–	–
–	–	–	–	C=C(C)C(=O)c1ccc(OCC(=O)[O-])c(Cl)c1Cl.[Na+]	–	Active	–	Toxic	Toxic	–
–	–	–	–	C=C(CC)C(=O)c1ccc(OCC(=O)[O-])cc1.[Na+]	Non-toxic	inactive	Non-toxic	–	–	–
soluble	Stable	–	–	CN(C)CC(C)(C)C(=O)c1ccc(OCC(=O)O)c(Cl)c1Cl.Cl	Non-toxic	inactive	Toxic	–	–	inactive

Source: ChEMBL document CHEMBL3244220, “Diuretic activity of Mannich base derivatives of ethacrynic acid and certain ethacrynic acid analogues” (J Med Chem, 1978)
